In ChEMBL document CHEMBL1649436, “Antiviral activity of MK-4965, a novel nonnucleoside reverse transcriptase inhibitor” (Antimicrob Agents Chemother, 2009):

Key:
[1] = test system: Human immunodeficiency virus 1; assay: Antiviral activity against HIV1 isolate R8 harboring wild type reverse transcriptase infected in human MT4 cells assessed as inhibition of viral replication after 72 hrs in presence of 10% FBS; type: functional; conditions: Human immunodeficiency virus 1, isolate R8, MT4, 72 h
In short: (§1)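 Multiple-cycle assay: MT-4 cells (2.5 × 10^5) infected with R8-based virus at low MOI, no inhibitor, 24 h at 37°C, 5% CO2; washed, reseeded at 5 × 10^4 cells in RPMI 1640 with 10% FBS or 50% type AB human serum; threefold serial dilutions from 833 nM to 0.32 nM; 72 h; p24 in medium by AlphaScreen; EC95 = lowest concentration giving ≥95% p24 reduction versus untreated.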

[2] = test system: Human immunodeficiency virus 1; assay: Antiviral activity against HIV1 isolate R8 harboring reverse transcriptase Y181C mutant infected in human MT4 cells assessed as inhibition of viral replication after 72 hrs in presence of 50% human serum; type: functional; conditions: Human immunodeficiency virus 1, isolate R8, MT4, 72 h; in short: as §1
[3] = test system: Human immunodeficiency virus 1; assay: Antiviral activity against PI-resistant HIV1 harboring mutant reverse transcriptase relative to HIV1 CNDO with wild type reverse transcriptase; type: functional
In short: (§2)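 Single-cycle PhenoScreen assay run by Monogram Biosciences, using viruses carrying RT sequences from clinical isolates, subtypes/CRFs or PI/NRTI-resistant clade B viruses; nine serial drug concentrations; activity expressed relative to drug-sensitive reference strain CNDO (protease and RT from NL4-3), with multidrug-resistant MDRC4 as assay-performance control.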

[4] = Cytotoxicity against activated human macrophage after 24 to 72 hrs by alamar blue assay; type: cell-based
In short: (§3)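 Cytotoxicity measured with Alamar blue after incubation at 37°C in 5% CO2 for 24, 48 or 72 h, in stationary and activated primary cells (CD4 cells, monocytes, PBMC, macrophages) and proliferating lines (MT4, SupT1, HL60).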

[5] = test system: Human immunodeficiency virus 1; assay: Antiviral activity against HIV1 clade B harboring mutant reverse transcriptase relative to HIV1 CNDO with wild type reverse transcriptase; type: functional
[6] = test system: Human immunodeficiency virus 1; assay: Selectivity ratio of IC50 for HIV1 isolate R8 reverse transcriptase K103N mutant to IC50 for HIV1 isolate R8 reverse transcriptase
[7] = test system: Human immunodeficiency virus 1; assay: Antiviral activity against HIV1 isolate R8 harboring reverse transcriptase L100I mutant relative to drug-sensitive HIV1 CNDO; type: functional; in short: as §2
[8] = test system: Human immunodeficiency virus 1; assay: Antiviral activity against HIV1 clade F1 harboring mutant reverse transcriptase relative to HIV1 CNDO with wild type reverse transcriptase; type: functional
[9] = test system: Human immunodeficiency virus 1; assay: Ratio of EC95 for HIV1 isolate R8 harboring reverse transcriptase K103N mutant in presence of 50% human serum to EC95 for HIV1 isolate R8 harboring wild type reverse transcriptase in presence of 50% human serum; type: functional
In short: (§4)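 Ratios of EC95 values from the MT-4 multiple-cycle assay: R8 variants infected 24 h at low MOI, then reseeded in RPMI 1640 with 10% FBS or 50% type AB human serum with threefold dilutions (833–0.32 nM) for 72 h; p24 by AlphaScreen; EC95 = lowest concentration cutting p24 ≥95% versus untreated controls.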

[10] = test system: Human immunodeficiency virus 1; assay: Antiviral activity against HIV1 clade H harboring mutant reverse transcriptase relative to HIV1 CNDO with wild type reverse transcriptase; type: functional
[11] = test system: Human immunodeficiency virus 1; assay: Antiviral activity against NRTI-, PI-resistant HIV1 harboring mutant reverse transcriptase relative to HIV1 CNDO with wild type reverse transcriptase; type: functional; in short: as §2
[12] = test system: Human immunodeficiency virus 1; assay: Antiviral activity against HIV1 isolate R8 harboring reverse transcriptase K103N mutant infected in human MT4 cells assessed as inhibition of viral replication after 72 hrs in presence of 50% human serum; type: functional; conditions: Human immunodeficiency virus 1, isolate R8, MT4, 72 h; in short: as §1
[13] = test system: Human immunodeficiency virus 1; assay: Antiviral activity against HIV1 CRF17_BF harboring mutant reverse transcriptase relative to HIV1 CNDO with wild type reverse transcriptase; type: functional; in short: as §2
[14] = test system: MT4; assay: Cytotoxicity against human MT4 cells after 24 to 72 hrs by alamar blue assay; type: cell-based; in short: as §3
[15] = test system: Human immunodeficiency virus 1; assay: Antiviral activity against HIV1 isolate R8 harboring reverse transcriptase K103N and Y181C mutant infected in human MT4 cells assessed as inhibition of viral replication after 72 hrs in presence of 10% FBS; type: functional; conditions: Human immunodeficiency virus 1, isolate R8, MT4, 72 h; in short: as §1
[16] = test system: Human immunodeficiency virus 1; assay: Antiviral activity against HIV1 isolate R8 harboring reverse transcriptase K103N and Y181C mutant infected in human MT4 cells assessed as inhibition of viral replication after 72 hrs in presence of 50% human serum; type: functional; conditions: Human immunodeficiency virus 1, isolate R8, MT4, 72 h; in short: as §1
[17] = test system: Human immunodeficiency virus 1; assay: Antiviral activity against HIV1 CRF02_AG harboring mutant reverse transcriptase relative to HIV1 CNDO with wild type reverse transcriptase; type: functional; in short: as §2
[18] = Cytotoxicity against stationary-phase human monocyte after 24 to 72 hrs by alamar blue assay; type: cell-based; in short: as §3
[19] = Cytotoxicity against human SupT1 cells after 24 to 72 hrs by alamar blue assay; type: cell-based; conditions: SUP-T1; in short: as §3
[20] = test system: Human immunodeficiency virus 1; assay: Antiviral activity against HIV1 clade C harboring mutant reverse transcriptase relative to HIV1 CNDO with wild type reverse transcriptase; type: functional
[21] = Cytotoxicity against stationary-phase human macrophage after 24 to 72 hrs by alamar blue assay; type: cell-based; in short: as §3
[22] = test system: Human immunodeficiency virus 1; assay: Ratio of EC95 for HIV1 isolate R8 harboring reverse transcriptase K103N and Y181C mutant in presence of 50% human serum to EC95 for HIV1 isolate R8 harboring reverse transcriptase K103N and Y181C mutant in presence of 10% FBS; type: functional; in short: as §4
[23] = test system: HL-60; assay: Cytotoxicity against human HL60 cells after 24 to 72 hrs by alamar blue assay; type: cell-based; in short: as §3
[24] = test system: Human immunodeficiency virus 1; assay: Selectivity ratio of IC50 for HIV1 isolate R8 reverse transcriptase Y181C mutant to IC50 for HIV1 isolate R8 reverse transcriptase
[25] = test system: Human immunodeficiency virus 1; assay: Ratio of EC95 for HIV1 isolate R8 harboring reverse transcriptase Y181C mutant in presence of 50% human serum to EC95 for HIV1 isolate R8 harboring wild type reverse transcriptase in presence of 50% human serum; type: functional; in short: as §4
[26] = test system: Plasma; assay: Plasma protein binding in HIV1 infected patient; type: ADME, cell-free; conditions: human
[27] = test system: Human immunodeficiency virus 1; assay: Ratio of EC95 for HIV1 isolate R8 harboring wild type reverse transcriptase in presence of 50% human serum to EC95 for HIV1 isolate R8 harboring wild type reverse transcriptase in presence of 10% FBS; type: functional; in short: as §4
[28] = test system: Human immunodeficiency virus 1; assay: Antiviral activity against HIV1 clade D harboring mutant reverse transcriptase relative to HIV1 CNDO with wild type reverse transcriptase; type: functional
[29] = test system: Human immunodeficiency virus 1; assay: Antiviral activity against NRTI-resistant HIV1 harboring mutant reverse transcriptase relative to HIV1 CNDO with wild type reverse transcriptase; type: functional; in short: as §2
[30] = test system: Human immunodeficiency virus 1; assay: Antiviral activity against HIV1 clade A harboring mutant reverse transcriptase relative to HIV1 CNDO with wild type reverse transcriptase; type: functional
[31] = test system: Human immunodeficiency virus 1; assay: Antiviral activity against HIV1 isolate R8 harboring reverse transcriptase Y181C mutant infected in human MT4 cells assessed as inhibition of viral replication after 72 hrs in presence of 10% FBS; type: functional; conditions: Human immunodeficiency virus 1, isolate R8, MT4, 72 h; in short: as §1
[32] = test system: PBMC; assay: Cytotoxicity against stationary-phase human PBMC after 24 to 72 hrs by alamar blue assay; type: cell-based; in short: as §3
[33] = test system: Human immunodeficiency virus 1; assay: Antiviral activity against HIV1 isolate R8 harboring reverse transcriptase Y188L mutant relative to drug-sensitive HIV1 CNDO; type: functional; in short: as §2
[34] = test system: Human immunodeficiency virus 1; assay: Ratio of EC95 for HIV1 isolate R8 harboring reverse transcriptase Y181C mutant in presence of 50% human serum to EC95 for HIV1 isolate R8 harboring reverse transcriptase Y181C mutant in presence of 10% FBS; type: functional; in short: as §4
[35] = test system: PBMC; assay: Cytotoxicity against activated human PBMC after 24 to 72 hrs by alamar blue assay; type: cell-based; in short: as §3
[36] = test system: Human immunodeficiency virus 1; assay: Antiviral activity against HIV1 CRF01_AE harboring mutant reverse transcriptase relative to HIV1 CNDO with wild type reverse transcriptase; type: functional; in short: as §2
[37] = test system: Human immunodeficiency virus 1; assay: Ratio of EC95 for HIV1 isolate R8 harboring reverse transcriptase K103N and Y181C mutant in presence of 50% human serum to EC95 for HIV1 isolate R8 harboring wild type reverse transcriptase in presence of 50% human serum; type: functional; in short: as §4
[38] = Cytotoxicity against activated human CD4+ T cells after 24 to 72 hrs by alamar blue assay; type: cell-based; conditions: T-cell; in short: as §3
[39] = test system: Human immunodeficiency virus 1; assay: Antiviral activity against HIV1 isolate R8 harboring reverse transcriptase K103N and G190A mutant relative to drug-sensitive HIV1 CNDO; type: functional; in short: as §2
[40] = test system: Human immunodeficiency virus 1; assay: Antiviral activity against HIV1 isolate R8 harboring reverse transcriptase V106A, G190A and F227L mutant relative to drug-sensitive HIV1 CNDO; type: functional; in short: as §2
[41] = test system: Human immunodeficiency virus 1; assay: Ratio of EC95 for HIV1 isolate R8 harboring reverse transcriptase K103N mutant in presence of 50% human serum to EC95 for HIV1 isolate R8 harboring reverse transcriptase K103N mutant in presence of 10% FBS; type: functional; in short: as §4
[42] = Cytotoxicity against activated human monocyte after 24 to 72 hrs by alamar blue assay; type: cell-based; in short: as §3
[43] = test system: Human immunodeficiency virus 1; assay: Antiviral activity against HIV1 isolate R8 harboring wild type reverse transcriptase infected in human MT4 cells assessed as inhibition of viral replication after 72 hrs in presence of 50% human serum; type: functional; conditions: Human immunodeficiency virus 1, isolate R8, MT4, 72 h; in short: as §1
[44] = Cytotoxicity against stationary-phase human CD4+ T cells after 24 to 72 hrs by alamar blue assay; type: cell-based; conditions: T-cell; in short: as §3
[45] = test system: Human immunodeficiency virus 1; assay: Antiviral activity against HIV1 isolate R8 harboring reverse transcriptase K103N mutant infected in human MT4 cells assessed as inhibition of viral replication after 72 hrs in presence of 10% FBS; type: functional; conditions: Human immunodeficiency virus 1, isolate R8, MT4, 72 h; in short: as §1
[46] = test system: Human immunodeficiency virus 1; assay: Antiviral activity against HIV1 clade G harboring mutant reverse transcriptase relative to HIV1 CNDO with wild type reverse transcriptase; type: functional

N#Cc1cc(Cl)cc(Oc2cc(OCc3n[nH]c4nc(N)ccc34)ccc2Cl)c1
EC95 [1]: 0.0044 µM
EC95 [2]: 0.184 µM
fold change (FC) [3]: 0.84
EC50 [4]: > 3 µM
fold change (FC) [5]: 1.25
fold change (FC) [6]: 2
fold change (FC) [7]: 0.9
fold change (FC) [8]: 0.72
fold change (FC) [9]: 2
fold change (FC) [10]: 0.22
fold change (FC) [11]: 0.18
EC95 [12]: 0.058 µM
fold change (FC) [13]: 1.15
EC50 [14]: > 3 µM
EC95 [15]: 0.128 µM
EC95 [16]: 0.447 µM
fold change (FC) [17]: 0.92
EC50 [18]: > 3 µM
EC50 [19]: > 3 µM
fold change (FC) [20]: 1.07
EC50 [21]: > 3 µM
fold change (FC) [22]: 4
EC50 [23]: > 3 µM
fold change (FC) [24]: 2
fold change (FC) [25]: 6
Activity [26]: 96.5%
fold change (FC) [27]: 4
fold change (FC) [28]: 0.56
fold change (FC) [29]: 0.3
fold change (FC) [30]: 0.73
EC95 [31]: 0.03 µM
EC50 [32]: > 3 µM
fold change (FC) [33]: > 100
fold change (FC) [34]: 4
EC50 [35]: > 3 µM
fold change (FC) [36]: 0.9
fold change (FC) [37]: 15
EC50 [38]: > 3 µM
fold change (FC) [39]: 5
fold change (FC) [40]: > 100
fold change (FC) [41]: 4
EC50 [42]: > 3 µM
EC95 [43]: 0.029 µM
EC50 [44]: > 3 µM
EC95 [45]: 0.013 µM
fold change (FC) [46]: 0.58
